Tested on: MS2 coat protein
Assay: apparent Kd, MS2 coat protein; higher = weaker binding; RNA-MaP array; FMN 200 µM where present
In short: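 The apparent Kd comes from binding curves fitted cluster by cluster, filtered, and summarised as a median. Those curves followed SNAP-549-labelled MS2 coat protein from 0.7 or 1.5 nM, doubling to 3 µM, on Illumina sequencing-chip clusters where stalled E. coli RNA polymerase had transcribed the designs, without and then with constant ligand. The buffer was 100 mM Tris-HCl pH 7.5, 80 mM KCl, 4 mM MgCl2, BSA, DTT, yeast tRNA and Tween-20, and green signal was normalised to red-channel RNA signal and control-cluster median Fmax.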

[1] = designed as: ON switch for flavin mononucleotide, no ligand
[2] = ligand present: flavin mononucleotide, designed as: ON switch for flavin mononucleotide
[3] = designed as: OFF switch for flavin mononucleotide, no ligand
[4] = ligand present: flavin mononucleotide, designed as: OFF switch for flavin mononucleotide

| Sequence | apparent Kd [1] [nM] | apparent Kd [2] [nM] | apparent Kd [3] [nM] | apparent Kd [4] [nM] |
| --- | --- | --- | --- | --- |
| UUGUUUCGUCAUUAACAUGAGGAUCACCCAUGUAUCGACUCAAAGGAUAUAUAUGCUUGUUUGCAAUAGAAGGUUGAUUGUUGU | 27.9 | 26.5 |  |  |
| GCCAUCGCAUGAGGAUAUGCUCCCGUUUCGGGAGCAGAAGGCAUGUCGUAAGACAUGAGGAUCACCCAUGUAGUUAAGAUGGCA | 855 | 59.6 |  |  |
| AUGGCUAAUGAGAAGGUGUAUAUAAAUUAUAUACAAGGAUAUCGGUCAAGCAUGAAAACAUGAGGAUCACCCAUGUAAAGCCAU | 9.37 | 7.57 |  |  |
| CCUCUGUGAGGAUAUCUAGAGUAGGCUGACAAUGUCAUUCAGGAGAAGGUACAUGAGGAUCACCCAUGUUCGGC |  |  | 24.4 | 56.3 |
| GGAGCCGGUACUGAGGAUAUUCAUAUUAAAACAUGAGGAUCACCCAUGUAGGCCAGAAGGCCUUGGGAGAAGGCAGACCAGCUCG | 391 | 26.7 |  |  |
| CCGUCGCUUAGCGCUCCUCAUACAUGAGGAUCACCCAUGUACAGAAGGCGGAGGGCCAGGCCCACCGAGGAUAUGUAAGUGUGA |  |  | 73 | 73.2 |
| CGGCGCUGUUGAGAGGAUAUGCGGUGAUGGACAUGAGGAUCACCCAUGUUAGCGAUAGCAUUACGGUAGAAGGCUCUACAGCUGU | 28.1 | 16.7 |  |  |
| GUCAGCUCGUGAGGAUAUACAUGUGCUGGAAACAGCACUAUUAAGUUCACAUGAGGAUCACCCAUGUAGAAGGCACGAGCUGAU |  |  | 15.7 | 20.3 |
| GCCGGUUAAGUCAGGAUAUACCUAUGGAUACAUAGGUAGAAGGGACAUGAGGAUCACCCAUGUUCCUCAUCGGC |  |  | 16.1 | 48.9 |
| CAGUACUGAGGAUAUACAUGAGGAUCACCCAUGUGUUCCAGCUAGGAAACUAGCAAAAGUAGAAGGCAGUACUG |  |  | 27.5 | 589 |
| CGCGAACAGUUUAACAUGAGGAUCACCCAUGUGGACUCAUGGUAGGAUAUCGGGAAGGAGGAAACCGAGAAGGGCUGGUGAGCC | 583 | 419 |  |  |
| CAUCCACGGUAGAAGGGACUAGGCACAUGAGGAUCACCCAUGUCCUUUCCCAACUUGUGCCGCGGUCAGGAUAUACCGGGUCGG |  |  | 12.5 | 20 |
| GUGUGAAUAAGAGGAUAUAUACAACAUGAGGAUCACCCAUGUACCCGUGUAGUAGAAGGUUUGUUUUUAUAUAAUAUUAUAUUU | 27.4 | 22.8 |  |  |
| CGAAAAUUUCAGAAGGACCGAUUCCACAUGAGGAUCACCCAUGUCGAUGGUAGGAUAUGGAGUUGUGGACAGGGCGGAUGUUCC | 46.3 | 8.39 |  |  |
| GUCAGCUCGUGAGGAUAUACAACACUGCUUCGGCAGUGUAAUUUCCUCACAUGAGGAUCACCCAUGUAGAAGGCACGAGCUGAU |  |  | 12.7 | 242 |
| CAGUACUGAGGAUAUACAUGAGGAUCACCCAUGUGUUCCAGCGAGGAAACUAGCAAAAGUAGAAGGCAGUACUG |  |  | 20.4 | 278 |
| GCGUACAUAUCAGGAUAUCAUAUUAUUGUUUUACUCAGUGUAUACAUGAGGAUCACCCAUGUUCUUGAGAAGGGAUAUGUACGC |  |  | 8.22 | 9.91 |
| GGGUACAUCGGAGGAUAUCAUGUAAAUACAUGAGGAUCACCCAUGUAGAUGGAGACAUCGGAGAUUGAGAAGGCCGAUGUACCG | 7.69 | 5.84 |  |  |
| UGUCGGAGCAGAGGAUAUUACAUGAGGAUCACCCAUGUCUGAACCAAUAGCUGGAAACAGCAAUGUAAGAAGGCUGCUCCGACA |  |  | 154 | 432 |
| CAAACCAGAGGAUAUGCGCAUAGAUCAGACUUUGUUUCUGAACAUGAGGAUCACCCAUGUAGAAGGCUGUAAAC |  |  | 25.5 | 24.4 |
| UGCCUUUGAGGAUAUACAUUGAAUUUGAUUCAUGUAAAACUACAUGAGGAUCACCCAUGUAGAAGGCAAGGGCU |  |  | 18.7 | 27.7 |
| GUAGGAAUCACAGGAUAUGCAUGCGCCGCUUCGUUCUACAUGAGGAUCACCCAUGUGUGGUCCGUGUAGAAGGGUGUUUGCUAC | 33.9 | 11.6 |  |  |
| UAACAGCAAGGAUAUACGGGCUGUGCUUUUCAUUUCUUACAACAUGAGGAUCACCCAUGUAGAAGGUGCAACAU |  |  | 32.5 | 76.9 |
| AAGAAGUCAGGAUAUCCUGCUCGUCACUUGCGUGAUGAGUAGGAGAAGGGACAUGAGGAUCACCCAUGUAAAGG |  |  | 137 | 267 |
